In brackets after ≈: the same amount, converted by molar mass. Activity calls are given as the source filed them. No cut-off for these calls is given here.
Legend:
Escherichia coli [1] = assay: Antibacterial activity against Escherichia coli ATCC 25922 after 24 hrs by two fold serial dilution method; type: functional
Candida albicans [2] = assay: Antifungal activity against Candida albicans NRRL Y-477 at 50 mg/mL after 48 hrs by agar well diffusion method; type: functional
Bacillus subtilis [3] = assay: microbe, parasite or virus in culture; conditions: ATCC 6633, 24 h, read-out: DIZ
Saccharomyces cerevisiae [4] = assay: Antifungal activity against Saccharomyces cerevisiae at 50 mg/mL after 48 hrs by agar well diffusion method; type: functional
Micrococcus luteus [5] = assay: Antibacterial activity against Sarcina lutea at 50 mg/mL after 24 hrs by agar well diffusion method; type: functional
Klebsiella pneumoniae [6] = assay: Antibacterial activity against Klebsiella pneumoniae ATCC 13883 after 24 hrs by two fold serial dilution method; type: functional
Saccharomyces cerevisiae [7] = assay: Antifungal activity against Saccharomyces cerevisiae after 48 hrs by two fold serial dilution method; type: functional
Method in brief: (§1)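 Two-fold serial broth dilution in a suitable broth, run only on compounds giving inhibition zones of at least 16 mm. Final concentrations were […]. Each 5 mL received 0.1 mL inoculum and was incubated 48 h at 28 °C. MIC was the lowest concentration without growth.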

Micrococcus luteus [8] = assay: Antibacterial activity against Sarcina lutea after 24 hrs by two fold serial dilution method; type: functional
Klebsiella pneumoniae [9] = assay: microbe, parasite or virus in culture; conditions: ATCC 13883, 24 h, read-out: DIZ
Priestia megaterium [10] = assay: Antibacterial activity against Bacillus megaterium ATCC 9885 at 50 mg/mL after 24 hrs by agar well diffusion method; type: functional
Staphylococcus aureus [11] = assay: microbe, parasite or virus in culture; conditions: ATCC 29213, 24 h, read-out: DIZ
Pseudomonas aeruginosa [12] = assay: microbe, parasite or virus in culture; conditions: ATCC 27953, 24 h, read-out: DIZ
Bacillus subtilis [13] = assay: Antibacterial activity against Bacillus subtilis ATCC 6633 after 24 hrs by two fold serial dilution method; type: functional
Priestia megaterium [14] = assay: Antibacterial activity against Bacillus megaterium ATCC 9885 after 24 hrs by two fold serial dilution method; type: functional
Candida albicans [15] = assay: Antifungal activity against Candida albicans NRRL Y-477 after 48 hrs by two fold serial dilution method; type: functional; method in brief: as §1
Aspergillus niger [16] = assay: Antifungal activity against Aspergillus niger at 50 mg/mL after 48 hrs by agar well diffusion method; type: functional
Aspergillus niger [17] = assay: Antifungal activity against Aspergillus niger after 48 hrs by two fold serial dilution method; type: functional; method in brief: as §1
Pseudomonas aeruginosa [18] = conditions: ATCC 27953, 50 mg/mL
Klebsiella pneumoniae [19] = conditions: ATCC 13883, 50 mg/mL
Staphylococcus aureus [20] = assay: Antibacterial activity against Staphylococcus aureus ATCC 29213 after 24 hrs by two fold serial dilution method; type: functional
Bacillus subtilis [21] = conditions: ATCC 6633, 50 mg/mL
Escherichia coli [22] = assay: Antibacterial activity against Escherichia coli ATCC 25922 at 50 mg/mL after 24 hrs by agar well diffusion method; type: functional, organism-based
Method in brief: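 Agar well diffusion: bacterial suspension at 1 × 10⁸ CFU/mL spread on nutrient agar; 10 mm wells cut in solidified agar and filled with compound in DMSO; plates incubated 24 h at 37 °C; inhibition zone diameter read; DMSO as negative control.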

Staphylococcus aureus [23] = conditions: ATCC 29213, 50 mg/mL
Pseudomonas aeruginosa [24] = assay: Antibacterial activity against Pseudomonas aeruginosa ATCC 27953 after 24 hrs by two fold serial dilution method; type: functional
Priestia megaterium [25] = assay: Antibacterial activity against Bacillus megaterium ATCC 9885 using 100 uL of test compound after 24 hrs by agar well diffusion method; type: functional
Method in brief: (§2)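 Agar well diffusion. Nutrient agar was spread with bacterial suspension at 1×10⁸ CFU/mL, and 10 mm wells were cut. Wells were loaded with compound solution made at 200 mg per 1 mL DMSO. Plates were incubated 24 h at 37 °C and inhibition zones were measured. DMSO served as the negative control.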

Aspergillus niger [26] = assay: Antifungal activity against Aspergillus niger using 100 uL of test compound after 48 hrs by agar well diffusion method; type: functional
Method in brief: as §2, with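 “Sabouraud dextrose” for “Nutrient”, “yeast or fungal” for “bacterial”, “1×10⁶” for “1×10⁸”, “48” for “24”, “28” for “37”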

Escherichia coli [27] = assay: Antibacterial activity against Escherichia coli ATCC 25922 using 100 uL of test compound after 24 hrs by agar well diffusion method; type: functional; method in brief: as §2
Staphylococcus aureus [28] = assay: Antibacterial activity against Staphylococcus aureus ATCC 29213 using 100 uL of test compound after 24 hrs by agar well diffusion method; type: functional; method in brief: as §2
Pseudomonas aeruginosa [29] = assay: Antibacterial activity against Pseudomonas aeruginosa ATCC 27953 using 100 uL of test compound after 24 hrs by agar well diffusion method; type: functional; method in brief: as §2
Micrococcus luteus [30] = assay: Antibacterial activity against Sarcina lutea using 100 uL of test compound after 24 hrs by agar well diffusion method; type: functional; method in brief: as §2
[31] = Antioxidant activity assessed as DPPH free radical scavenging activity by spectrophotometric assay; type: physicochemical
Method in brief: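 Sample solutions at several concentrations were added to 0.004% DPPH in methanol and incubated 60 min in the dark. Absorbance was read at 517 nm against a blank. Inhibition % = (A_blank − A_sample)/A_blank × 100, where the control contained all reagents except the test compound.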

Saccharomyces cerevisiae [32] = assay: Antifungal activity against Saccharomyces cerevisiae using 100 uL of test compound after 48 hrs by agar well diffusion method; type: functional
Method in brief: as §2, with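 “Sabouraud dextrose” for “Nutrient”, “yeast or fungal” for “bacterial”, “1×10⁶” for “1×10⁸”, “48” for “24”, “28” for “37”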

Bacillus subtilis [33] = assay: Antibacterial activity against Bacillus subtilis ATCC 6633 using 100 uL of test compound after 24 hrs by agar well diffusion method; type: functional; method in brief: as §2
Klebsiella pneumoniae [34] = assay: Antibacterial activity against Klebsiella pneumoniae ATCC 13883 using 100 uL of test compound after 24 hrs by agar well diffusion method; type: functional; method in brief: as §2
Candida albicans [35] = assay: Antifungal activity against Candida albicans NRRL Y-477 using 100 uL of test compound after 48 hrs by agar well diffusion method; type: functional
Method in brief: as §2, with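 “Sabouraud dextrose” for “Nutrient”, “yeast or fungal” for “bacterial”, “1×10⁶” for “1×10⁸”, “48” for “24”, “28” for “37”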

SMILES | MIC (Saccharomyces cerevisiae [7]) | MIC (Micrococcus luteus [8]) | MIC (Candida albicans [15]) | MIC (Aspergillus niger [17]) | MIC (Escherichia coli [1]) | MIC (Klebsiella pneumoniae [6]) | MIC (Bacillus subtilis [13]) | MIC (Priestia megaterium [14]) | MIC (Pseudomonas aeruginosa [24]) | diameter of the inhibition zone (DIZ) (Priestia megaterium [25]) | diameter of the inhibition zone (DIZ) (Aspergillus niger [26]) | diameter of the inhibition zone (DIZ) (Escherichia coli [27]) | diameter of the inhibition zone (DIZ) (Staphylococcus aureus [28]) | diameter of the inhibition zone (DIZ) (Pseudomonas aeruginosa [29]) | diameter of the inhibition zone (DIZ) (Micrococcus luteus [30]) | IC50 [31] | diameter of the inhibition zone (DIZ) (Saccharomyces cerevisiae [32]) | diameter of the inhibition zone (DIZ) (Bacillus subtilis [33]) | diameter of the inhibition zone (DIZ) (Klebsiella pneumoniae [34]) | diameter of the inhibition zone (DIZ) (Candida albicans [35]) | further results
O=C(O)c1cn(C2CC2)c2cc(N3CCNCC3)c(F)cc2c1=O [CIPROFLOXACIN] | inactive | 25 µg/mL (≈ 75.4 µM) | inactive | inactive | – | – | – | – | – | – | – | – | – | – | – | – | – | – | – | – | MIC (Escherichia coli [1]; ATCC 25922, 24 h): 25 µg/mL (≈ 75.4 µM); diameter of the inhibition zone (DIZ) (Candida albicans [2]): inactive; zone of inhibition at 50000 µg/mL (Bacillus subtilis [3]): 22 mm; diameter of the inhibition zone (DIZ) (Saccharomyces cerevisiae [4]): inactive; zone of inhibition at 50000 µg/mL (Micrococcus luteus [5]; read-out: DIZ): 20 mm; MIC (Klebsiella pneumoniae [6]; ATCC 13883, 24 h): 25 µg/mL (≈ 75.4 µM); zone of inhibition at 50000 µg/mL (Klebsiella pneumoniae [9]): 25 mm; zone of inhibition at 50000 µg/mL (Priestia megaterium [10]; ATCC 9885, 24 h, read-out: DIZ): 24 mm; zone of inhibition at 50000 µg/mL (Staphylococcus aureus [11]): 20 mm; zone of inhibition at 50000 µg/mL (Pseudomonas aeruginosa [12]): 24 mm; MIC (Bacillus subtilis [13]; ATCC 6633, 24 h): 25 µg/mL (≈ 75.4 µM); MIC (Priestia megaterium [14]; ATCC 9885, 24 h): 25 µg/mL (≈ 75.4 µM); diameter of the inhibition zone (DIZ) (Aspergillus niger [16]): inactive
Clc1ccccc1C(c1ccccc1)(c1ccccc1)n1ccnc1 [CLOTRIMAZOLE] | 25 µg/mL (≈ 72.5 µM) | inactive | – | 25 µg/mL (≈ 72.5 µM) | inactive | inactive | inactive | inactive | inactive | – | – | – | – | – | – | – | – | – | – | – | DIZ (Pseudomonas aeruginosa [18]): inactive; zone of inhibition at 50000 µg/mL (Candida albicans [2]; NRRL Y-477, 48 h, read-out: DIZ): 30 mm; zone of inhibition at 50000 µg/mL (Saccharomyces cerevisiae [4]; read-out: DIZ): 31 mm; diameter of the inhibition zone (DIZ) (Micrococcus luteus [5]): inactive; DIZ (Klebsiella pneumoniae [19]): inactive; MIC (Staphylococcus aureus [20]): inactive; diameter of the inhibition zone (DIZ) (Priestia megaterium [10]): inactive; DIZ (Bacillus subtilis [21]): inactive; MIC (Candida albicans [15]; NRRL Y-477, 48 h): 25 µg/mL (≈ 72.5 µM); diameter of the inhibition zone (DIZ) (Escherichia coli [22]): inactive; DIZ (Staphylococcus aureus [23]): inactive; zone of inhibition at 50000 µg/mL (Aspergillus niger [16]; read-out: DIZ): 33 mm
CC(Cc1cn(CC(=O)c2ccc(S(=O)(=O)c3ccccc3)cc2)nn1)(OCc1cn(CC(=O)c2ccc(S(=O)(=O)c3ccccc3)cc2)nn1)c1ccc(S(=O)(=O)c2ccccc2)cc1 (stereo not given) | inactive | 100 µg/mL (≈ 106 µM) | inactive | 25 µg/mL (≈ 26.6 µM) | – | – | inactive | – | 200 µg/mL (≈ 213 µM) | 22 mm | 34 mm | 17 mm | 14 mm | 19 mm | 25 mm | 600 µg/mL (≈ 638 µM) | 14 mm | 14 mm | 19 mm | 15 mm | MIC (Escherichia coli [1]; ATCC 25922, 24 h): 200 µg/mL (≈ 213 µM); MIC (Klebsiella pneumoniae [6]; ATCC 13883, 24 h): 200 µg/mL (≈ 213 µM); MIC (Staphylococcus aureus [20]): inactive; MIC (Priestia megaterium [14]; ATCC 9885, 24 h): 200 µg/mL (≈ 213 µM)
CC(O)(Cc1cn(CC(=O)c2ccccc2)nn1)c1ccc(S(=O)(=O)c2ccccc2)cc1 (stereo not given) | inactive | 200 µg/mL (≈ 433 µM) | inactive | 50 µg/mL (≈ 108 µM) | inactive | inactive | – | inactive | 200 µg/mL (≈ 433 µM) | 15 mm | 32 mm | 14 mm | 18 mm | 19 mm | 22 mm | 600 µg/mL (≈ 1300 µM) | 14 mm | 19 mm | 13 mm | 15 mm | MIC (Staphylococcus aureus [20]; ATCC 29213, 24 h): 200 µg/mL (≈ 433 µM); MIC (Bacillus subtilis [13]; ATCC 6633, 24 h): 200 µg/mL (≈ 433 µM)
O=C(Cn1cc(COC(Cc2cn(CC(=O)c3ccc(S(=O)(=O)c4ccccc4)cc3)nn2)c2ccc(S(=O)(=O)c3ccccc3)cc2)nn1)c1ccc(S(=O)(=O)c2ccccc2)cc1 (stereo not given) | inactive | 200 µg/mL (≈ 216 µM) | inactive | 100 µg/mL (≈ 108 µM) | inactive | inactive | inactive | inactive | inactive | inactive | 20 mm | inactive | 17 mm | 14 mm | 19 mm | 600 µg/mL (≈ 647 µM) | inactive | 14 mm | 13 mm | 14 mm | MIC (Staphylococcus aureus [20]; ATCC 29213, 24 h): 200 µg/mL (≈ 216 µM)
